Measurements from ChEMBL document CHEMBL1121744, “Synthesis and antihypertensive activity of a series of 8-substituted 1-oxa-3,8-diazaspiro[4.5]decan-2-ones” (J Med Chem, 1981).
“And” between values parts separate entries of the source, which are not always exact repeats. Identical values can stand only once. The source made the active and inactive calls. The calls are words filed in the database; no cut-off is given here.

Assays:
Rattus norvegicus [1] = test: Antihypertensive activity as percentage fall in systolic blood pressure in spontaneously hypertensive rats after a period of 1 hr for a dose of 50 mg/kg; assay type: functional, Artery
Outline: (§1)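 Male Okamoto-Aoki SHR, trained, in groups of four matched for mean systolic pressure; one group per run received water vehicle. Oral dosing in water (0.1 mL per 10 g) on two consecutive mornings. After the day-2 dose, rats were restrained at 30.0 ± 1.0 °C. Systolic pressure was read by tail cuff (inflated to 300 mmHg, first pulse) at 1–4 h. % fall is versus the untreated control group, by 1-tail t test (p ≤ 0.05).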

Rattus norvegicus [2] = test: Percentage fall in systolic blood pressure in spontaneously hypertensive rats after 2 hr following 50 mg/kg p.o.; assay type: functional, Artery; settings: route oral; outline: as §1
Rattus norvegicus [3] = test: The antihypertensive activity as percentage fall in systolic blood pressure in spontaneously hypertensive rats after a period of 2 hr for a dose of 25 mg/kg po; assay type: functional, Artery; outline: as §1
Rattus norvegicus [4] = test: The antihypertensive activity as percentage fall in systolic blood pressure in spontaneously hypertensive rats after a period of 4 hr for a dose of 25 mg/kg po; NS=Not significant; assay type: functional, organism-based; parameters: dose 25 mg/kg; settings: Artery; outline: as §1
Rattus norvegicus [5] = test: The antihypertensive activity as percentage fall in systolic blood pressure in spontaneously hypertensive rats after a period of 3 hr for a dose of 25 mg/kg po; NS=Not significant; assay type: functional, organism-based; parameters: dose 25 mg/kg; settings: Artery; outline: as §1
Rattus norvegicus [6] = test: The antihypertensive activity as percentage fall in systolic blood pressure in spontaneously hypertensive rats after a period of 1 hr for a dose of 25 mg/kg po; assay type: functional, Artery; outline: as §1
Rattus norvegicus [7] = test: Percentage fall in systolic blood pressure in spontaneously hypertensive rats after 3 h following 50 mg/kg p.o.; assay type: functional, Artery; settings: route oral; outline: as §1
Canis familiaris [8] = test: Percent inhibition of the pressor responses to 7.5 ug/kg iv phenylephrine in pentobarbital-anesthetized dogs for a dose of 0.1 mg/kg; assay type: functional; settings: Canis lupus familiaris
Outline: (§2)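 Pentobarbital-anesthetized dogs (35 mg/kg iv) with femoral arterial pressure recording. Epinephrine (1 μg/kg), norepinephrine (0.75 μg/kg) and phenylephrine (7.5 μg/kg) iv challenges were given about every 10 min before and after rising iv test doses, which were spaced 90 min apart. Value is % inhibition of the pressor response.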

Canis familiaris [9] = test: Change in mean arterial pressure in anesthetized dogs for a dose of 0.1 mg/kg; assay type: functional, Canis lupus familiaris, Artery
Outline: (§3)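 Dogs anesthetized with sodium pentobarbital (35 mg/kg iv), femoral artery cannulated for pressure, ECG-triggered heart rate, femoral vein for dosing. Rising iv doses were given 90 min apart, and each dose is the full dose, not cumulative. Value is the maximal mean arterial pressure change 10–15 min after each dose, two dogs per compound, ±3 mmHg. Saline served as control.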

Canis familiaris [10] = test: Percent inhibition of the pressor responses to 1 ug/kg iv Epinephrine in pentobarbital-anesthetized dogs for a dose of 10 mg/kg; assay type: functional; settings: Canis lupus familiaris; outline: as §2
Canis familiaris [11] = test: Percent inhibition of the pressor responses to 1 ug/kg iv Epinephrine in pentobarbital-anesthetized dogs for a dose of 1 mg/kg; assay type: functional; settings: Canis lupus familiaris; outline: as §2
Canis familiaris [12] = test: Percent inhibition of the pressor responses to 7.5 ug/kg iv phenylephrine in pentobarbital-anesthetized dogs for a dose of 1 mg/kg; assay type: functional; settings: Canis lupus familiaris; outline: as §2
Canis familiaris [13] = test: Change in mean arterial pressure in anesthetized dogs for a dose of 1 mg/kg; assay type: functional, Canis lupus familiaris, Artery; outline: as §3
Canis familiaris [14] = test: Change in mean arterial pressure in anesthetized dogs for a dose of 10 mg/kg; assay type: functional, Canis lupus familiaris, Artery; outline: as §3
Canis familiaris [15] = test: Percent inhibition of the pressor responses to 0.75 ug/kg iv norepinephrine in pentobarbital-anesthetized dogs for a dose of 1 mg/kg; assay type: functional; settings: Canis lupus familiaris; outline: as §2
[16] = Distribution coefficient between 1-Octanol and phosphate buffer at pH7.4; assay type: physicochemical; settings: 1-octanol/phosphate buffer, pH 7.4
Canis familiaris [17] = test: Percent inhibition of the pressor responses to 7.5 ug/kg iv phenylephrine in pentobarbital-anesthetized dogs for a dose of 10 mg/kg; assay type: functional; settings: Canis lupus familiaris; outline: as §2
Canis familiaris [18] = test: Percent inhibition of the pressor responses to 1 ug/kg iv Epinephrine in pentobarbital-anesthetized dogs for a dose of 0.1 mg/kg; assay type: functional; settings: Canis lupus familiaris; outline: as §2
Canis familiaris [19] = test: Percent inhibition of the pressor responses to 0.75 ug/kg iv norepinephrine in pentobarbital-anesthetized dogs for a dose of 0.1 mg/kg; assay type: functional; settings: Canis lupus familiaris; outline: as §2
Rattus norvegicus [20] = test: Antihypertensive activity as percentage fall in systolic blood pressure in spontaneously hypertensive rats after a period of 4 hr for a dose of 50 mg/kg; assay type: functional, organism-based; parameters: dose 50 mg/kg; settings: Artery; outline: as §1
Rattus norvegicus [21] = test: The antihypertensive activity as percentage fall in systolic blood pressure in spontaneously hypertensive rats after a period of 3 hr for a dose of 100 mg/kg po; assay type: functional, Artery; outline: as §1
Rattus norvegicus [22] = test: The antihypertensive activity as percentage fall in systolic blood pressure in spontaneously hypertensive rats after a period of 2 hr for a dose of 100 mg/kg po; assay type: functional, Artery; outline: as §1
Rattus norvegicus [23] = test: The antihypertensive activity as percentage fall in systolic blood pressure in spontaneously hypertensive rats after a period of 1 hr for a dose of 100 mg/kg po; assay type: functional, Artery; outline: as §1
Rattus norvegicus [24] = test: The antihypertensive activity as percentage fall in systolic blood pressure in spontaneously hypertensive rats after a period of 4 hr for a dose of 100 mg/kg po; assay type: functional, Artery; outline: as §1
Rattus norvegicus [25] = test: Antihypertensive activity as percentage fall in systolic blood pressure in spontaneously hypertensive rats after a period of 4 hr for a dose of 12.5 mg/kg po; assay type: functional, Artery; outline: as §1
Rattus norvegicus [26] = test: Antihypertensive activity as percentage fall in systolic blood pressure in spontaneously hypertensive rats after a period of 2 hr for a dose of 12.5 mg/kg po; assay type: functional, Artery; outline: as §1
Rattus norvegicus [27] = test: Antihypertensive activity as percentage fall in systolic blood pressure in spontaneously hypertensive rats after a period of 3 hr for a dose of 12.5 mg/kg po; assay type: functional, Artery; outline: as §1
Rattus norvegicus [28] = test: Antihypertensive activity as percentage fall in systolic blood pressure in spontaneously hypertensive rats after a period of 1 hr for a dose of 12.5 mg/kg po; assay type: functional, Artery; outline: as §1

**Q.** What does the source list for `CCN1CC2(CCN(CC(O)C3COc4ccccc4O3)CC2)OC1=O` (stereo not drawn)?
**A.** Decrease in blood pressure (Rattus norvegicus [1]): 32%; Decrease in blood pressure (Rattus norvegicus [2]; 50 mg/kg): 18% and 15%; Decrease in blood pressure (Rattus norvegicus [3]): 9%; Decrease in blood pressure (Rattus norvegicus [4]): inactive; Decrease in blood pressure (Rattus norvegicus [5]): inactive; Decrease in blood pressure (Rattus norvegicus [6]): 18%; Decrease in blood pressure (Rattus norvegicus [7]): 11%

**Q.** Which inhibition in vivo at 0.1 mg/kg (Canis familiaris [8]) does the source give for `O=C(NC1CCN(CCc2c[nH]c3ccccc23)CC1)c1ccccc1` [INDORAMIN] here?
**A.** The inhibition in vivo at 0.1 mg/kg was 65%.

**Q.** What about the MAP (Canis familiaris [9]) of the same molecule?
**A.** The MAP was -5 mmHg.

**Q.** And the inhibition in vivo at 10 mg/kg (Canis familiaris [10])?
**A.** The inhibition in vivo at 10 mg/kg was greater than 100%.

**Q.** And the “Decrease in blood pressure” value (Rattus norvegicus [1])?
**A.** The value was 33%.

**Q.** And the inhibition in vivo at 1 mg/kg (Canis familiaris [11])?
**A.** Its inhibition in vivo at 1 mg/kg is 92%.

**Q.** And the inhibition in vivo at 1 mg/kg (Canis familiaris [12])?
**A.** Its inhibition in vivo at 1 mg/kg is 83%.

**Q.** And the MAP (Canis familiaris [13])?
**A.** The MAP was -28 mmHg.

**Q.** And the “Decrease in blood pressure” value (Rattus norvegicus [2]; 50 mg/kg)?
**A.** Its value is 20% and 11%.

**Q.** And the MAP (Canis familiaris [14])?
**A.** Its MAP is -38 mmHg.

**Q.** What about the inhibition in vivo at 1 mg/kg (Canis familiaris [15]) of the same molecule?
**A.** The inhibition in vivo at 1 mg/kg was 23%.

**Q.** What about the logD [16] of the same molecule?
**A.** The logD was 2.13.

**Q.** What about the “Decrease in blood pressure” value (Rattus norvegicus [7]) of the same molecule?
**A.** Its value is 13%.

**Q.** And the inhibition in vivo at 10 mg/kg (Canis familiaris [17])?
**A.** The inhibition in vivo at 10 mg/kg was 93%.

**Q.** What about the inhibition in vivo at 0.1 mg/kg (Canis familiaris [18]) of the same molecule?
**A.** The inhibition in vivo at 0.1 mg/kg was 74%.

**Q.** What about the inhibition in vivo at 0.1 mg/kg (Canis familiaris [19]) of the same molecule?
**A.** The inhibition in vivo at 0.1 mg/kg was 21%.

**Q.** Which results are given for `O=C1NCC2(CCN(CC(O)C3COc4ccccc4O3)CC2)O1` (stereo not drawn)?
**A.** Decrease in blood pressure (Rattus norvegicus [20]): Not significant; Decrease in blood pressure (Rattus norvegicus [21]): 11%; Decrease in blood pressure (Rattus norvegicus [22]): 14%; Decrease in blood pressure (Rattus norvegicus [1]): 28%; Decrease in blood pressure (Rattus norvegicus [23]): 24%; Decrease in blood pressure (Rattus norvegicus [2]): 12%; logD [16]: 0.98; Decrease in blood pressure (Rattus norvegicus [7]): 21%; Decrease in blood pressure (Rattus norvegicus [24]): 16%

**Q.** With `CCC1NC(=O)OC12CCN(CC1COc3ccccc3O1)CC2` (stereo not drawn) as the molecule, how does the “Decrease in blood pressure” value (Rattus norvegicus [25]) read?
**A.** The value was -11%.

**Q.** What about the “Decrease in blood pressure” value (Rattus norvegicus [1]) of the same molecule?
**A.** Its value is 51%.

**Q.** And the “Decrease in blood pressure” value (Rattus norvegicus [2]; 50 mg/kg)?
**A.** Its value is 54% and 42%.

**Q.** And the “Decrease in blood pressure” value (Rattus norvegicus [26])?
**A.** Its value is 14%.

**Q.** What about the “Decrease in blood pressure” value (Rattus norvegicus [27]) of the same molecule?
**A.** Its value is -13%.

**Q.** What about the “Decrease in blood pressure” value (Rattus norvegicus [7]) of the same molecule?
**A.** Its value is 42%.

**Q.** And the “Decrease in blood pressure” value (Rattus norvegicus [28])?
**A.** The value was 22%.
